Test results taken from the EternaBench riboswitch data.

Test system: MS2 coat protein
Test: apparent Kd, MS2 coat protein; higher = weaker binding; RNA-MaP array; FMN 200 µM where present
Summary of the method: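 Stalled E. coli RNA polymerase transcribed the designs on Illumina sequencing-chip clusters. SNAP-549-labelled MS2 coat protein was titrated from 0.7 or 1.5 nM, doubling to 3 µM, without and then with constant ligand, in 100 mM Tris-HCl pH 7.5, 80 mM KCl, 4 mM MgCl2, BSA, DTT, yeast tRNA and Tween-20. Per-cluster binding curves were fitted to green signal normalised to red-channel RNA signal and control-cluster median Fmax. The apparent Kd is the median of the filtered fits.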

[1] = designed as: OFF switch for flavin mononucleotide, no ligand
[2] = ligand present: flavin mononucleotide, designed as: OFF switch for flavin mononucleotide
[3] = designed as: ON switch for flavin mononucleotide, no ligand
[4] = ligand present: flavin mononucleotide, designed as: ON switch for flavin mononucleotide

| Sequence | apparent Kd [1] [nM] | apparent Kd [2] [nM] | apparent Kd [3] [nM] | apparent Kd [4] [nM] |
| --- | --- | --- | --- | --- |
| UUUUGACAUGAGGAUCACCCAUGUCAGGAUAUAGUAGGACAAAUAAAUAAAAGUUCUACUAGAAGGGAUAUGGA | 23.2 | 37.5 | – | – |
| GAUUGGCGACAAUUACAUGAGGAUCACCCAUGUUGUAGUAUGCAGGAUAUGUGGUAUAUUAUUUAACAGAAGGGCAAUAAUUUU | – | – | 69.6 | 85.9 |
| GGGUACAUCGGAGGAUAUCAUGUAAAUACAUGAGGAUCACCCAUGUCGAUGGACACAUCGGAGAUUGAGAAGGCCGAUGUACCG | – | – | 14.5 | 5.27 |
| AAGUAGAUCCGAGGAUAUACAUAGUGGAAUCGCUACAUGAGGAUCACCCAUGUAGAAGGCGGAUCUACAGGUACUAAAGUACCA | 14 | 112 | – | – |
| CGUAUGUAAGGAUAUAGCCACAUUACGAAUAAGUAGUGUGGCUAGAAGGUACAUGAGGAUCACCCAUGUAUGGG | 153 | 85.3 | – | – |
| AUCCGCUCGUCAGGAUAUACGUCACUGCGUCAGCAGUGUGGUAAGAUCACAUGAGGAUCACCCAUGUAGAAGGGACGAGCUGAU | 13.6 | 276 | – | – |
| UGGUACUAGGGAGGAUAUGGGAAGAUACAUGAGGAUCACCCAUGUUUAAGAGUGCCGAGAGGCAACUAGAAGGCCCUAGUACCU | – | – | 1030 | 83 |
| CGAAUGUAGACAGGAUAUCCUGGACAUGAGGAUCACCCAUGUGCAUAAAAUGGAGAAGGGUCACGGAGGCCCUGUGGGCAGGGU | – | – | 44.4 | 9.21 |
| AAGCACAGAGGAUAUACAAUCCUCAGUGGGUCUGGCGAGCCACAUGAGGAUCACCCAUGUAGAAGGCUGGGCUC | 11.8 | 14.6 | – | – |
| ACUAAGCGAGGAUAUACUAACAAACCUCAAACAUACAUCAAACAUGAGGAUCACCCAUGUAGAAGGCGCAAACU | 27.3 | 37.6 | – | – |
| UUACUCAUGUAAGGAUAUGCAGCCGUUUCGGUUGCAGAAGGUACUAUAAUACAUGAGGAUCACCCAUGUCUUUUUAAUUUAGAC | – | – | 78.4 | 39.6 |
| UUCUUACAUGAGGAUCACCCAUGUCAGGAUAUCUCCGCACUGCGCUUGCGCAGUGCAUAGAGAAGGGACAGGCU | 55 | 50.2 | – | – |
| GGGCUGUCAGGAUAUAGUUCGAGUUCGGAAAUGAGCUUGAGCUAGAAGGGACAUGAGGAUCACCCAUGUGGCCC | 31.1 | 34.2 | – | – |
| GCAUGACAAAGUCAUGCAAUACGAACAUGAGGAUCACCCAUGUAGGAUAUGCUACUCAAAGAGUAGCAGAAGGACAUGUGCCUU | 36.1 | 288 | – | – |
| AUACCACGAGGAUAUCGUCUAUUUCACAUGAGGAUCACCCAUGUUAUCUUUGUUUUGUUUCGAGAAGGCGUGUUUU | 30.9 | 20.9 | – | – |
| CUCGCGUUAGGAUAUGCUAGCUGAGAAUAAUCUGCAGCGGUGCAGAAGGAACAUGAGGAUCACCCAUGUAGGGA | 278 | 43.6 | – | – |
| GGACGUCACAUCUACAUGAGGAUCACCCAUGUCUCUUGAUAUGAGGAUAUGUAUACGAAUCGUUUAUAGAAGGCAUGGACGUCC | – | – | 286 | 312 |
| UUUAUAAAUUAGAAGGCGUGAUAAAAUACAAUAAACAUGAGGAUCACCCAUGUGUACCCAUGUUAUGAGGAUAUAGUCAUAUAU | – | – | 462 | 377 |
| GAUACACAUGAGGAUCACCCAUGUGAGGAUAUGCGUACGUUGUCCGUAGGCGACGUGCGCAGAAGGCGCAAGGU | 83.2 | 95.3 | – | – |
| AACACACAUGAGGAUCACCCAUGUGAGGAUAUCAUGCUUCGUAGUAAACUACGAAGUGUGAGAAGGCACAUGUU | 62.4 | 193 | – | – |
| UAGCAUUGCCUUUGGUAGUGCCUUACAUGAGGAUCACCCAUGUAGGAUAUGGUAGGCUUUGCUUACCAGAAGGACAUGGUAAUU | 52.9 | 259 | – | – |
| GCCUCACAUGAGGAUCACCCAUGUCAGGAUAUAGGAGACGGUAGCUUUGCUGCCAUCGCUAGAAGGGACUGGCU | 68.2 | 111 | – | – |
| AGCUAGGCAGGAUAUACGUAAAUGUCGAAAGACGUAUUGGGACAUGAGGAUCACCCAUGUAGAAGGGCCUAGCA | 31.6 | 165 | – | – |
| GAUCAGAUAGGAUAUACAGGCUCGUCUUUAUAUUGAUCCCGACAUGAGGAUCACCCAUGUAGAAGGAUCAGAUC | 16.4 | 45.7 | – | – |

| Sequence | apparent Kd [1] [nM] | apparent Kd [2] [nM] | apparent Kd [3] [nM] | apparent Kd [4] [nM] |
| --- | --- | --- | --- | --- |
| AUGAGUAAAGCAGGAUAUCUAUUGUCUCUGUAACAUGAGGAUCACCCAUGUAGAGAAGGGCUUAGUCAUUCUCUUCGGAGUUGU | 17.4 | 16.6 | – | – |
| GUACAUACAAAGUUACAUGAGGAUCACCCAUGUUUAUUGGGAAGAAGGGUAACAUUAUUAGAUGUAUAGGAUAUUUCACAAUUG | – | – | 511 | 316 |
| AGCUGUGGCAGAGGAUAUACUACUAUAAUCCAUUGCAAAUAGCGAUGGACAUGAGGAUCACCCAUGUAGAAGGCUGUCUCAGCA | 38.9 | 153 | – | – |
| UGUUGAUAGCAGAAGGACAUGAGGAUCACCCAUGUACGGAUACAAAUAUAUGUAGGAUAUGCUAUUGACUAAGAGUGAGCGUUC | 5.78 | 7.87 | – | – |
| ACUAGAUGAGGAUAUACACAUUUUAGUGUUCCUCUAGAUUAACAUGAGGAUCACCCAUGUAGAAGGCAUCAAUU | 56.5 | 183 | – | – |
| GGUACUAUCACAGGAUAUGCUUUCCUUUGGGAAGCAGAAGGGUGUAACAUGAGGAUCACCCAUGUGGUGCCAGGGCGUGGGCCC | – | – | 154 | 17 |
| AUCAGCUCGUCAGGAUAUACGUCACUGCGUCAGCAGUGUGGUAAGAUCACAUGAGGAUCACCCAUGUAGAAGGGACGAUCUGAU | 12.8 | 309 | – | – |
| AAACCACAUGAGGAUCACCCAUGUCAUAACCGUAGGGAGAAGAGAAGGGUGAGGGUGUAGCCUGCACAGGAUAUCUAGUGCCUC | – | – | 228 | 174 |
| UGGUACUAGGGAGGAUAUGGGAAGAUACAUGAGGAUCACCCAUGUUUCAGAAUGCCGAGAGGCAACUAGAAGGCCCUAGUACCU | – | – | 59.7 | 6.38 |
| AAAUAGCAUGAGGAUAUUGGACUGGAUUCAGUACGAGAAGGCAUGACAUGAGGAUCACCCAUGUUGUGUUGGGA | 19.7 | 44.8 | – | – |
| GCGUUACAUGAGGAUCACCCAUGUGAGGAUAUGGUUCGGUACUGUCCUGUCGCGUACUCCAGAAGGCACGUGUG | 47.6 | 104 | – | – |
| CUUUUAUAAUAGAAGGUAGACUUUAUGAGGAUCACCCAUGUGUUGGUACUAAGGAUAUGUAGUAACAUGAGGAUCACCCAUGUU | – | – | 25.9 | 26.5 |
| GGAUGACAUAGUCAUCUUUAACGAACAUGAGGAUCACCCAUGUAGGAUAUGCUACUCAACGAGUAGCAGAAGGACAUGUGUCUU | 25.9 | 127 | – | – |
| CACGGACAUGAGGAUCACCCAUGUGAGGAUAUGCUCUACGAACGUUUUCCCACGAGAAGCAGAAGGCACAUUUC | 78.2 | 135 | – | – |
| ACAAGACAUGAGGAUCACCCAUGUAAAGAAAACGCAGGAUAUGCAAAAAAAUUCAUGGGUGCAGAAGGGCGAAAAA | – | – | 68.1 | 322 |
| GUCAGCUCGUGAGGAUAUACAUGUGCUGGAUACAGCACUAUUGUGUUCACAUGAGGAUCACCCAUGUAGAAGGCACGAGCUGAU | 17.7 | 87.3 | – | – |
| AGGAGACAUGAGGAUCACCCAUGUGCGAGGUGAAGAGGAUAUAGAAGAAGAAGAAAGAAACUAGAAGGCUUAAAAA | – | – | 220 | 244 |
| AAUAAACUCACAGGAUAUAGCAUAGGUCGCGUGAACUUACAGACGACUAUGCUAGAAGGGUGACCACAUGAGGAUCACCCAUGU | – | – | 880 | 186 |
| ACUUUAUAUGAGAAGGUGAAGUGGAAACAUGAGGAUCACCCAUGUAAUACGAAGCGUAUUUUUAUCAAGGAUAUCAUAUAAAGA | – | – | 10.8 | 8.81 |
| AAAAUACAUGAGGAUCACCCAUGUUAGGAUAUCCAAGGUCUGACCCUCAGGGUCAGAAGGAGAAGGGAUGUGGU | 56.7 | 67.7 | – | – |
| GGCAAGUGAGGAUAUCACCACGGCGUGGGCACCACGGCCAGUGAGAAGGCACAUGAGGAUCACCCAUGUGAUCA | 88 | 541 | – | – |
| UCCGCAUCUGAGAAGGGAUCUCCGCGGAAGGGAUCAGGAUAUCGGACAUGAGGAUCACCCAUGUGCCGUUAAAGGACACCUGGU | – | 7.36 | – | – |
| CGCUACUACCAGAAGGACAUGAGGAUCACCCAUGUAGGAUAUGGGUUACACGUUCCUGUGUUUUGUUACUACGCUACGUAUGCG | – | – | 621 | 29 |
| CCAUCGGAAGGAUAUACAUGAGGAUCACCCAUGUGCGAGCCCGCGCUCUCGGGAAGAUGUAGAAGGUUCAAGAA | 35.9 | 36.3 | – | – |
